Experimental data: ChEMBL document CHEMBL4715736, “Identification of anticancer agents based on the thieno[2,3-b]pyridine and 1H-pyrazole molecular scaffolds” (2016)

Experiments:
Format in all cases: functional
[1] = test system: SNB-19; assay: Growth inhibition of human SNB-19 cells assessed as cell growth at 0.01 uM incubated for 48 hrs by sulforhodamine B assay relative to control; conditions: read-out: Activity
[2] = test system: SNB-75; assay: Growth inhibition of human SNB-75 cells assessed as cell growth at 0.01 uM incubated for 48 hrs by sulforhodamine B assay relative to control; conditions: read-out: Activity
[3] = test system: UACC-62; assay: Growth inhibition of human UACC-62 cells assessed as cell growth at 0.01 uM incubated for 48 hrs by sulforhodamine B assay relative to control; conditions: read-out: Activity
[4] = test system: RXF 393; assay: Growth inhibition of human RXF 393 cells assessed as cell growth at 0.01 uM incubated for 48 hrs by sulforhodamine B assay relative to control; conditions: read-out: Activity
[5] = test system: UO-31; assay: Growth inhibition of human UO-31 cells assessed as cell growth at 0.01 uM incubated for 48 hrs by sulforhodamine B assay relative to control; conditions: read-out: Activity
[6] = test system: NCI-H460; assay: Growth inhibition of human NCI-H460 cells assessed as cell growth at 0.1 uM incubated for 48 hrs by sulforhodamine B assay relative to control; conditions: read-out: Activity
[7] = test system: COLO 205; assay: Growth inhibition of human COLO 205 cells assessed as cell growth at 0.1 uM incubated for 48 hrs by sulforhodamine B assay relative to control; conditions: read-out: Activity
Procedure, shortened: (§1)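 NCI Developmental Therapeutics Program NCI60 panel. Compounds that were active in the 10 µM one-dose screen went on to dose–response testing. Growth at each concentration is expressed relative to untreated control (100%). GI50 (concentration giving 50% of maximal inhibition of proliferation) and TGI (concentration giving total growth inhibition) were derived from the curves.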

[8] = test system: HCC 2998; assay: Growth inhibition of human HCC 2998 cells assessed as cell growth at 0.1 uM incubated for 48 hrs by sulforhodamine B assay relative to control; conditions: read-out: Activity; procedure, shortened: as §1
[9] = test system: KM12; assay: Growth inhibition of human KM12 cells assessed as cell growth at 0.1 uM incubated for 48 hrs by sulforhodamine B assay relative to control; conditions: read-out: Activity
[10] = test system: SF-295; assay: Growth inhibition of human SF-295 cells assessed as cell growth at 0.1 uM incubated for 48 hrs by sulforhodamine B assay relative to control; conditions: read-out: Activity
[11] = test system: SF-539; assay: Growth inhibition of human SF-539 cells assessed as cell growth at 0.1 uM incubated for 48 hrs by sulforhodamine B assay relative to control; conditions: read-out: Activity
[12] = test system: SK-MEL-28; assay: Growth inhibition of human SK-MEL-28 cells assessed as cell growth at 0.1 uM incubated for 48 hrs by sulforhodamine B assay relative to control; conditions: read-out: Activity
[13] = test system: UACC-62; assay: Growth inhibition of human UACC-62 cells assessed as cell growth at 0.1 uM incubated for 48 hrs by sulforhodamine B assay relative to control; conditions: read-out: Activity
[14] = test system: OVCAR-3; assay: Growth inhibition of human OVCAR-3 cells assessed as cell growth at 0.1 uM incubated for 48 hrs by sulforhodamine B assay relative to control; conditions: read-out: Activity
[15] = test system: NCI-H322M; assay: Growth inhibition of human NCI-H322M cells assessed as cell growth at 1 uM incubated for 48 hrs by sulforhodamine B assay relative to control; conditions: read-out: Activity
[16] = test system: NCI-H460; assay: Growth inhibition of human NCI-H460 cells assessed as cell growth at 1 uM incubated for 48 hrs by sulforhodamine B assay relative to control; conditions: read-out: Activity
[17] = test system: HCT-116; assay: Growth inhibition of human HCT-116 cells assessed as cell growth at 1 uM incubated for 48 hrs by sulforhodamine B assay relative to control; conditions: read-out: Activity
[18] = test system: SNB-75; assay: Growth inhibition of human SNB-75 cells assessed as cell growth at 1 uM incubated for 48 hrs by sulforhodamine B assay relative to control; conditions: read-out: Activity
[19] = test system: U-251; assay: Growth inhibition of human U-251 cells assessed as cell growth at 1 uM incubated for 48 hrs by sulforhodamine B assay relative to control; conditions: read-out: Activity
[20] = test system: MDA-MB-435; assay: Growth inhibition of human MDA-MB-435 cells assessed as cell growth at 1 uM incubated for 48 hrs by sulforhodamine B assay relative to control; conditions: read-out: Activity
[21] = test system: 786-0; assay: Growth inhibition of human 786-0 cells assessed as cell growth at 1 uM incubated for 48 hrs by sulforhodamine B assay relative to control; conditions: read-out: Activity; procedure, shortened: as §1
[22] = test system: MDA-MB-231; assay: Growth inhibition of human MDA-MB-231 cells assessed as cell growth at 1 uM incubated for 48 hrs by sulforhodamine B assay relative to control; conditions: read-out: Activity
[23] = test system: COLO 205; assay: Growth inhibition of human COLO 205 cells assessed as cell growth at 100 uM incubated for 48 hrs by sulforhodamine B assay relative to control; conditions: read-out: Activity; procedure, shortened: as §1
[24] = test system: SF-539; assay: Growth inhibition of human SF-539 cells assessed as cell growth at 100 uM incubated for 48 hrs by sulforhodamine B assay relative to control; conditions: read-out: Activity
[25] = test system: M14; assay: Growth inhibition of human M14 cells assessed as cell growth at 100 uM incubated for 48 hrs by sulforhodamine B assay relative to control; conditions: read-out: Activity
[26] = test system: DU-145; assay: Growth inhibition of human DU-145 cells assessed as cell growth at 100 uM incubated for 48 hrs by sulforhodamine B assay relative to control; conditions: read-out: Activity; procedure, shortened: as §1
[27] = test system: SR; assay: Growth inhibition of human SR cells incubated for 48 hrs by sulforhodamine B assay
Procedure, shortened: (§2)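 NCI DTP 60-line human tumour panel. Dose-response curves were run only for ligands active in the initial 10 µM screen. GI50 (concentration giving 50% of maximal inhibition of proliferation) and TGI (concentration giving total growth inhibition) were derived from these curves.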

[28] = test system: A549; assay: Growth inhibition of human A549/ATCC cells incubated for 48 hrs by sulforhodamine B assay; conditions: for CC50: read-out: LC50 (the source's name); procedure, shortened: as §1
[29] = test system: NCI-H226; assay: Growth inhibition of human NCI-H226 cells incubated for 48 hrs by sulforhodamine B assay; conditions: for CC50: read-out: LC50 (the source's name)
Procedure, shortened: (§3)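 NCI60 panel at the NCI Developmental Therapeutics Program. Only compounds active in the 10 µM screen went to dose-response testing. GI50, the concentration giving 50% of maximal inhibition of proliferation, and TGI, the concentration giving total growth inhibition, were derived from the dose-response curves.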

[30] = test system: NCI-H322M; assay: Growth inhibition of human NCI-H322M cells incubated for 48 hrs by sulforhodamine B assay; conditions: for CC50: read-out: LC50 (the source's name); procedure, shortened: as §3
[31] = test system: SF-295; assay: Growth inhibition of human SF-295 cells incubated for 48 hrs by sulforhodamine B assay; procedure, shortened: as §2
[32] = test system: SNB-75; assay: Growth inhibition of human SNB-75 cells incubated for 48 hrs by sulforhodamine B assay; procedure, shortened: as §2
[33] = test system: UACC-62; assay: Growth inhibition of human UACC-62 cells incubated for 48 hrs by sulforhodamine B assay; procedure, shortened: as §2
[34] = test system: OVCAR-5; assay: Growth inhibition of human OVCAR-5 cells incubated for 48 hrs by sulforhodamine B assay; conditions: for CC50: read-out: LC50 (the source's name); procedure, shortened: as §2
[35] = test system: TK-10; assay: Growth inhibition of human TK-10 cells incubated for 48 hrs by sulforhodamine B assay; conditions: for CC50: read-out: LC50 (the source's name); procedure, shortened: as §2

SMILES: Nc1c(C(=O)Nc2ccccc2)sc2nc3c(cc12)CN(Cc1ccccc1)CC3
- growth at 0.01 µM [1]: 93%
- growth at 0.01 µM [2]: 91%
- growth at 0.01 µM [3]: 95%
- growth at 0.01 µM [4]: 96%
- growth at 0.01 µM [5]: 80%
- growth at 0.1 µM [6]: 102%
- growth at 0.1 µM [7]: 94%
- growth at 0.1 µM [8]: 97%
- growth at 0.1 µM [9]: 95%
- growth at 0.1 µM [10]: 90%
- growth at 0.1 µM [11]: 90%
- growth at 0.1 µM [12]: 93%
- growth at 0.1 µM [13]: 92%
- growth at 0.1 µM [14]: 100%
- growth at 1 µM [15]: 91%
- growth at 1 µM [16]: 91%
- growth at 1 µM [17]: 86%
- growth at 1 µM [18]: 64%
- growth at 1 µM [19]: 101%
- growth at 1 µM [20]: 68%
- growth at 1 µM [21]: 106%
- growth at 1 µM [22]: 92%
- growth at 100 µM [23]: 23%
- growth at 100 µM [24]: 11%
- growth at 100 µM [25]: 35%
- growth at 100 µM [26]: 16%
- GI50 [27]: 13.1 µM
- LC50 [27]: > 100 µM
- TGI [27]: > 100 µM
- GI50 [28]: 13.9 µM
- TGI [28]: > 100 µM
- CC50 [28]: > 100 µM
- GI50 [29]: 4.91 µM
- TGI [29]: > 100 µM
- CC50 [29]: > 100 µM
- GI50 [30]: > 100 µM
- TGI [30]: > 100 µM
- CC50 [30]: > 100 µM
- GI50 [31]: 5.45 µM
- LC50 (concentration killing 50% of cells) [31]: > 100 µM
- TGI [31]: > 100 µM
- GI50 [32]: 1.32 µM
- TGI [32]: 3.5 µM
- GI50 [33]: 13.9 µM
- LC50 [33]: > 100 µM
- TGI [33]: > 100 µM
- GI50 [34]: > 100 µM
- TGI [34]: > 100 µM
- CC50 [34]: > 100 µM
- GI50 [35]: 4.09 µM
- TGI [35]: 54.7 µM
- CC50 [35]: > 100 µM

SMILES: Cc1cc(C)c(NC(=O)c2sc3nc4c(cc3c2N)CN(Cc2ccccc2)CC4)c(C)c1
- growth at 0.01 µM [1]: 98%
- growth at 0.01 µM [2]: 82%
- growth at 0.01 µM [3]: 101%
- growth at 0.01 µM [4]: 92%
- growth at 0.01 µM [5]: 91%
- growth at 0.1 µM [6]: 103%
- growth at 0.1 µM [7]: 104%
- growth at 0.1 µM [8]: 98%
- growth at 0.1 µM [9]: 103%
- growth at 0.1 µM [10]: 92%
- growth at 0.1 µM [11]: 96%
- growth at 0.1 µM [12]: 97%
- growth at 0.1 µM [13]: 97%
- growth at 0.1 µM [14]: 105%
- growth at 1 µM [15]: 102%
- growth at 1 µM [16]: 96%
- growth at 1 µM [17]: 79%
- growth at 1 µM [18]: 79%
- growth at 1 µM [19]: 92%
- growth at 1 µM [20]: 20%
- growth at 1 µM [21]: 82%
- growth at 1 µM [22]: 89%
- growth at 100 µM [23]: -60%
- growth at 100 µM [24]: -45%
- growth at 100 µM [25]: -18%
- growth at 100 µM [26]: -5%
- GI50 [27]: 1.83 µM
- LC50 [27]: > 100 µM
- TGI [27]: 10.7 µM
- GI50 [28]: 4.11 µM
- TGI [28]: > 100 µM
- CC50 [28]: > 100 µM
- GI50 [29]: 4.69 µM
- TGI [29]: > 100 µM
- CC50 [29]: > 100 µM
- GI50 [30]: 8.65 µM
- TGI [30]: > 100 µM
- CC50 [30]: > 100 µM
- GI50 [31]: 1.89 µM
- LC50 (concentration killing 50% of cells) [31]: > 100 µM
- TGI [31]: 64.7 µM
- GI50 [32]: 2.35 µM
- LC50 [32]: > 100 µM
- TGI [32]: 11 µM
- GI50 [33]: 3.9 µM
- LC50 [33]: > 100 µM
- TGI [33]: 42.4 µM
- GI50 [34]: 12.5 µM
- TGI [34]: > 100 µM
- CC50 [34]: > 100 µM
- GI50 [35]: 5.06 µM
- TGI [35]: > 100 µM
- CC50 [35]: > 100 µM
